# Screens: PubChem, several laboratories
# Rev-erbA mod: modulators of Rev-erb alpha DNA binding, primary screen, biochemical, FITC-DNA, fluorescence polarization, uHTS; Rev-erbα–FITC-DNA binding, 90 min; activity, % at 10 µM; hit rate 0.79% among 370,000; Nuclear receptor subfamily 1 group D member 1 (Homo sapiens), P20393; AID 1259318, 2017;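 active means activity above about 14%, limit read from the data; passing the limit was not always enough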
# Target sequence (P20393 whole entry, looked up): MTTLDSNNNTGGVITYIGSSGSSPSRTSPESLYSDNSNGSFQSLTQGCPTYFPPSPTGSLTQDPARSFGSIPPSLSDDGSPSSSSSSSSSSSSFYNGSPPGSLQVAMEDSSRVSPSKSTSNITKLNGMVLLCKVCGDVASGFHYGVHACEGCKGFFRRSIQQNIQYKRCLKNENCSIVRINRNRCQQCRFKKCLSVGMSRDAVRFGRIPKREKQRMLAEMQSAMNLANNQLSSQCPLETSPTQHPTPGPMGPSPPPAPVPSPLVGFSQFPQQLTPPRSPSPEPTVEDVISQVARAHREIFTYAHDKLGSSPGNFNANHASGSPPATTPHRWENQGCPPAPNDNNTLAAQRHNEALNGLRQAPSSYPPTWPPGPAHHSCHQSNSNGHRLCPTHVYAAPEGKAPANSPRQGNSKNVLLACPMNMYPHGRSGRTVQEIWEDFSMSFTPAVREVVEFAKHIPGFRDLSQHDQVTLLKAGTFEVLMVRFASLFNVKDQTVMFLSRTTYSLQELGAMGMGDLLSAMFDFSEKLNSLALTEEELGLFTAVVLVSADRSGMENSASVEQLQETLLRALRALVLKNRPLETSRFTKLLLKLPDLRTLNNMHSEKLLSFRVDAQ
# MC4R barr agon: MC4R agonists recruiting beta-arrestin, primary screen, cell-based, luminescence, agonist arm of biased-ligand search. activation, % at 8.9 µM. U2OS MC4R beta-arrestin complementation; percent of melanotan II response, DMSO zero. hit rate 0.98% among 360,000. AID 540308, 2011;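 active means activation above a per-plate cutoff, the mean activation of sample wells on that plate plus 3 SD, cut at about 8% in these data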
# PG9 Ab binder: binders of HIV-1 gp120 antibody PG9, primary screen, biochemical, TR-FRET. TR-FRET gp120-PG9 antibody binding. inhibition, % at 6.7 µM. hit rate 0.43% among 360,000; in the data active means inhibition above about 8.5%
# MC4R antag cAMP: MC4R antagonists of cAMP signaling, primary screen, cell-based, TR-FRET, antagonist arm of biased-ligand search | Melanocortin receptor 4 (Homo sapiens), P32245 | MC4R-expressing cells, MTII-stimulated cAMP, LANCE TR-FRET | inhibition, % at 6.5 µM | hit rate 0.48% among 360,000 | AID 540295, 2011;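 active means inhibition above its plate's cutoff, the mean of tested wells on that plate plus 3 SD, cut at about 29% in these data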
#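 Assay system: U2OS cells stably expressing human melanocortin 4 receptor (MC4R) / Dosing: 6.5 µM / Timing: compound 30 min, challenge 1 h, detection 1 h / Measured by: Eu-cAMP/anti-cAMP TR-FRET, emission 671 nm / Replicates: singlicate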
# NR2E3 ag-1: inhibitors of NR2E3-RetCOR corepressor binding, primary screen, NR2E3 agonist project, biochemical, TR-FRET, GST-NR2E3, biotin-RetCOR. Photoreceptor-specific nuclear receptor (Homo sapiens), Q9Y5X4. 1536-well. inhibition of corepressor binding, % at 4.78 µM. hit rate 0.12% among 320,000. AID 2300, 2010;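 active means percent inhibition above the cutoff of mean plus 3 SD of all tested compounds, set per screening campaign, cut at about 20% in these data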
#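 Material: NR2E3–RetCOR corepressor complex / Incubation: Compound–protein incubation for 5 h at 4 °C / Dosing: compound at 4.8 µM, single dose / Detection: time-resolved FRET / Benchmarks: high control biotin, low control 0.6% DMSO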
# NR2E3 ag-2: NR2E3 agonists in two-hybrid cells, primary screen, cell-based, luminescence, CHO-S, Gal4-NCOR/VP16-NR2E3. Photoreceptor-specific nuclear receptor (Homo sapiens), Q9Y5X4. luciferase. inhibition of corepressor binding, % at 3.98 µM. hit rate 0.35% among 360,000. AID 602229, 2012;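 active means inhibition above the mean of all tested compounds plus 3 SD, cut at about 70% in these data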;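 further: higher means lower luciferase signal from less NR2E3 corepressor binding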
# MC4R barr conf: MC4R beta-arrestin agonists, retest, confirmation, cell-based, luminescence, U2OS; shares compounds with MC4R barr agon; U2OS MC4R beta-arrestin recruitment; scaled DMSO 0%, Melanotan II 100%; activation, % at 8.9 µM; hit rate 31% among 2,400;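 active means mean activation across replicates above the hit cutoff set in the earlier primary screen, cut at about 8% in these data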
# MOR DOR agonist: agonists of MOR-DOR heterodimerization, counter-screen for MC4R biased agonist project, cell-based, luminescence. shares compounds with MC4R barr agon. U2OS PathHunter beta-arrestin, beta-gal luminescence; percent of deltorphin B response, DMSO zero. activation, % at 9.2 µM. hit rate 5.8% among 2,400. AID 602194, 2012;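 active means mean activation across replicates exceeds the hit threshold derived in the earlier primary screen, cut at about 18% in these data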
# Hits are given with their value; . = inactive; / = no result shown. Hits are enriched below; roughly 2.7% of the tested compounds scored in any of these assays.
SMILES,Rev-erbA mod,MC4R barr agon,PG9 Ab binder,MC4R antag cAMP,NR2E3 ag-1,NR2E3 ag-2,MC4R barr conf,MOR DOR agonist
O=C(NCc1ccc(F)cc1)Nc1cccc(Cl)c1,.,.,.,.,.,.,/,/
CCOc1ccc(-c2cc(CCCC(=O)NCCc3ccc(OC)c(OC)c3OC)no2)cc1,.,24,.,.,.,.,.,.
CC(/C=N/n1c(COc2ccccc2)n[nH]c1=S)=C\c1ccccc1,.,.,.,.,.,.,/,/
CCCS(=O)(=O)NCCc1cc2ccc(C)cc2[nH]c1=O,.,.,.,.,.,.,/,/
CCOc1ccc(-n2c(SCC(=O)Nc3ccc(CC)cc3)nc3n[nH]c(C)c3c2=N)cc1,.,.,.,.,.,.,/,/
CCOc1cc(/C=N/NC(=O)c2nn(C)cc2Br)ccc1OCc1ccccc1Cl,.,12.0,.,.,.,.,.,.
O=CN/N=C/c1c(O)ccc2ccccc12,.,.,.,.,.,.,/,/
Cc1nn(Cc2c(Cl)cccc2Cl)c(C)c1NC(=O)c1sc2ccccc2c1Cl,.,45,.,.,.,.,.,.
Cc1ccc2nc(N3CCN(C)CC3)c(C#N)cc2c1,.,.,.,.,.,.,/,/
OC(c1cc(F)cc(Cl)c1)c1ncc(-c2ccc(Cl)cc2)[nH]1 (centres undefined),.,9.8,.,.,/,.,.,.
COc1ccc2sc(N(CCCN(C)C)C(=O)c3ccc(S(=O)(=O)N4CCCC4)cc3)nc2c1,.,.,.,.,.,.,/,/
O=C(CC(=O)c1cc(Cl)ccc1O)c1ccccc1,.,.,.,.,.,.,/,/
CCOC(=O)c1c(NC(=O)Cn2nc(C(F)(F)F)cc2C)sc(C)c1C,.,15,.,.,.,.,.,.
COc1ccc(CC(=O)Nc2ccc(N3CCOCC3)cc2)cc1OC,.,9.6,.,.,.,.,9.6,.
O=C(COC(=O)c1ccccc1Nc1ccccc1)Nc1ccccc1,.,15,.,.,.,.,.,.
Cc1ccc(OC(=O)COc2ccccc2)c(-n2nc3ccccc3n2)c1,.,.,.,.,.,.,/,/
Cc1c(Cc2ccccc2)sc(NC(=O)c2ccco2)c1C(N)=O,.,9.7,.,.,.,.,.,.
Cc1[nH]nc(-c2ccc(O)cc2O)c1-c1ccc(Cl)cc1,.,.,.,.,.,.,/,/
Cc1ccc(NC(=O)CCSc2nnc(Cc3ccccc3)o2)cc1,.,.,.,.,.,.,/,/
CC(C)OC(=O)c1c(NC(=O)Cn2cnc([N+](=O)[O-])n2)sc2c1CCCC2,.,9.9,.,.,.,.,.,.
COc1ccccc1C(=O)O/N=C1/CCCc2c1ccc(OC)c2[N+](=O)[O-],/,20.2,.,.,.,.,.,.
Nc1c(C(=O)O)sc2nc(-c3ccccc3)c3c(c12)CCCC3,.,.,.,.,.,.,/,/
O=C(CC(=O)N1CCN(c2ccccn2)CC1)Nc1ccc2nc3n(c(=O)c2c1)CCCCC3,.,.,.,.,.,.,/,/
C=CC[C@@H](CC(=O)N[C@H](CO)Cc1ccccc1)C(=O)N[C@H](COC(=O)[C@@H](CC=C)CC(=O)OC(C)(C)C)Cc1c[nH]c2ccccc12,.,.,.,.,/,.,/,/
